Data on three molecules can be found in publication PMC8404148 (Endocrine-related cancer, 2021).

For one assay, the system named is MCF-7 cells. Conditions: read-out: IC50 for suppressing MCF-7 cell growth, ref Wang et al. 2014; cited from earlier work.
Another assay deals with 5097 PDX organoids. Nature of the assay: Breast cancer PDX organoid growth, 5097 line. The assay is classed as cell-based, human. Conditions: 10 nM single agent, two weeks, vs vehicle.
The test system of another assay is 4013 PDX organoids. Nature of the assay: Breast cancer PDX organoid growth, 4013 line. The assay is classed as cell-based, human. Conditions: SI-12 10 nM, BEZ235 2 nM, two weeks. The gist of the method: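 Organoids derived from the 4013 PDX tumour, which came from a patient with triple-negative infiltrating ductal carcinoma. The tumour was passaged in mice eight times before use.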

Regarding `C[C@]12CC[C@H](O)C[C@H]1CC[C@@H]1[C@@H]2CC[C@]2(C)[C@@H](c3ccc(=O)oc3)CC[C@]12O` [bufalin], the IC50 in the assay with MCF-7 cells is 3.2 nM.
With `CCN1CCN(Cc2ccc(Nc3ncc(F)c(-c4cc(F)c5nc(C)n(C(C)C)c5c4)n3)nc2)CC1` [Abemaciclib], the organoid numbers result in the assay on 5097 PDX organoids was “reduced organoid numbers”.
`Cn1c(=O)n(-c2ccc(C(C)(C)C#N)cc2)c2c3cc(-c4cnc5ccccc5c4)ccc3ncc21` [BEZ235]: the “organoid formation, single compound” value in the assay with 4013 PDX organoids is on record as “could repress organoid formation”.
